Most compounds without a hit are left out; they make up all but 6.8% or so of the library.
PHOSPHO1 block – PubChem AID 1565; Phosphoethanolamine/phosphocholine phosphatase (Homo sapiens), Q8TCT1; recombinant PHOSPHO1, absorbance phosphatase assay; inhibition, % at 13.3 µM; 290,000 compounds, 1.1% hits; in the data active means inhibition above about 60%
Target sequence (Q8TCT1 whole entry, looked up): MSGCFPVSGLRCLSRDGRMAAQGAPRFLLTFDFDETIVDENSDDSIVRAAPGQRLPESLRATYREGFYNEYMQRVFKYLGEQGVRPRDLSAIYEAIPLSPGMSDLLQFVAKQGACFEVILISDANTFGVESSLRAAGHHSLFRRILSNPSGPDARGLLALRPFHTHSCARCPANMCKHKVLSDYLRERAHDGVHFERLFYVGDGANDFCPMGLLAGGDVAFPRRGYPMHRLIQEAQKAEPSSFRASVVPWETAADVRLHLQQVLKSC
HCV core dimer – inhibitors of HCV core protein dimerization, primary screen, biochemical, TR-FRET, high-throughput; TR-FRET GST/Flag-core106 dimerization, 1536-well; 300,000 compounds, 0.33% hits; inhibition, % at 5 µM; AID 1899, 2009;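 active means inhibition above the mean of all tested compounds plus 3 SD, set per screening campaign, cut at about 45% in these data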
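System: GST-tagged and Flag-tagged HCV core protein residues 1-106 / Input: core106 proteins, GST 13.5 nM and Flag 17 nM / Buffer or medium: KF-containing HEPES buffer, pH 7.45, DTT, CHAPS, BSA / Probe or stimulus: Eu-anti-GST and XL665-anti-Flag labelled anti-tag antibodies / Schedule: 4 h, 22.5 °C incubation / Technique: TR-FRET 671 and 617 nm emission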
ALR inh – inhibitors of human ALR sulfhydryl oxidase, primary screen, biochemical, H2O2 detection, HRP-luminol luminescence, single point. AID 485317, 2010. purified ALR, DTT oxidation. FAD-linked sulfhydryl oxidase ALR (Homo sapiens), P55789. 290,000 compounds, 3.8% hits. inhibition, % (no concentration beside the values);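 active means mean replicate inhibition above about 79%, with every replicate also reaching it, limit read from the data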
HSF1 activator – HSF-1 activators, primary screen, NIH3T3-HGL cells, MG132 stress, luminescence, single point | NIH3T3-HGL HSF-1 luciferase reporter, 8 h; 100% = twice DMSO control signal | 300,000 compounds, 1.7% hits | AID 504408, 2011 | activation, % at 9 µM;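 active means mean replicate activation of at least 50% with a set share of replicates each reaching 50%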;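 further: 0% = median of the neutral control wells and 100% = twice that signal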
AI-2 QS modul – Vibrio harveyi AI-2 quorum sensing modulators, primary screen, JMH597 strain, luminescence/OD600 ratio. Vibrio harveyi JMH597 AI-2 luminescence/OD600 ratio, 9 h; hits give low values; strain lacks LuxN and CqsS sensors; 0 = neutral-control median. activity change, % at 7.5 µM. 300,000 compounds, 0.4% hits. AID 2094, 2009; in the data active means activity change below about -75%, passing the limit was not always enough;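 further: luminescence divided by OD600 gain over 9 h not by final OD600 alone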
HSF1 inh – HSF1 inhibitors in luciferase reporter cells, primary screen, cell-based, NIH3T3, luminescence; activity change, negative = inhibition, % at 7.5 µM (by protocol); 300,000 compounds, 0.77% hits; NIH3T3-HGL HSE-luciferase, MG132-induced, luminescence 8 h; hits give low values; AID 2098, 2009;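 active means more than half of replicate wells show activity change below -50%, luminescence cut by over half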;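 further: luciferase reports HSF-1 transcriptional activity via heat shock element; 0% = median of DMSO wells and -100% = zero luminescence signal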
* marks the source's active call; other numbers are inactive results.

C=C1c2ccccc2NC(=O)N1c1ccc(C)cc1 was read as PHOSPHO1 block 6, HCV core dimer 2, ALR inh 0, HSF1 activator 15, AI-2 QS modul 0 and HSF1 inh 6.
For Cn1c(=O)[nH]c(=O)c2c1nc(N1CCCCC1)n2C/C=N/Nc1ccc(C(=O)O)cc1 the results were PHOSPHO1 block 64*, HCV core dimer -5, ALR inh 32, HSF1 activator 25, AI-2 QS modul 25 and HSF1 inh 2.
COc1cc(/C=N/NC(=O)CCc2c(C)n[nH]c2C)ccc1O was read as PHOSPHO1 block 13, HCV core dimer -8, ALR inh 99*, HSF1 activator -5, AI-2 QS modul 8 and HSF1 inh -10.
For O=C(CSc1ncn[nH]1)Nc1nc(-c2ccccc2)cs1 the results were PHOSPHO1 block 23, HCV core dimer 8, ALR inh -5, HSF1 activator 11, AI-2 QS modul 29 and HSF1 inh 5.
`Cc1ccc(C(=O)OCC(=O)c2c[nH]c3ccccc23)cc1NC(=O)c1ccco1` gave PHOSPHO1 block 23, HCV core dimer 24, ALR inh -5, HSF1 activator 2, AI-2 QS modul 6 and HSF1 inh 3.
For CCC(=O)Nc1ccc(N2CCCCC2)cc1 the results were PHOSPHO1 block 34, HCV core dimer -4, HSF1 activator 2, AI-2 QS modul 37 and HSF1 inh -5.
Screening Cc1cccn2c(=O)nc(SCC(=O)N3N=C(c4cccs4)CC3c3ccc(F)cc3)nc12 (stereo not drawn) returned HSF1 activator 95*, AI-2 QS modul 34 and HSF1 inh 50.
CCOCCCNC(=O)CS(=O)(=O)Cc1nc(-c2cccc(OC)c2)oc1C was read as PHOSPHO1 block -3, HCV core dimer 2, ALR inh 98*, HSF1 activator 30, AI-2 QS modul 5 and HSF1 inh 2.
O=C(COC(=O)c1cc(-c2cccs2)nc2ccccc12)NCc1ccco1 was read as PHOSPHO1 block 20, HCV core dimer 63*, ALR inh 8, HSF1 activator 6, AI-2 QS modul 4 and HSF1 inh 0.
c1ccc2c(c1)nnn2CNc1nccs1 was read as PHOSPHO1 block 14, HCV core dimer 4, ALR inh 99*, HSF1 activator 5, AI-2 QS modul 3 and HSF1 inh 12.
For COCCn1c(SCC(=O)Nc2cccc(F)c2)nc2c([nH]c3ccccc32)c1=O the results were PHOSPHO1 block 19, HCV core dimer 11, ALR inh -2, HSF1 activator 5, AI-2 QS modul 4 and HSF1 inh 5.
`Cc1cccc(-n2c(C)cc(/C=N/NC(=O)c3ccc(CN4CCOCC4)cc3)c2C)c1` gave PHOSPHO1 block 7, HCV core dimer 4, ALR inh 99*, HSF1 activator 6, AI-2 QS modul 11 and HSF1 inh 1.
For O=C(O)CC(NC(=O)CCC1CCCCC1)c1cc([N+](=O)[O-])ccc1Cl (stereo not drawn) the results were PHOSPHO1 block 25, HCV core dimer -3, ALR inh -4, HSF1 activator -4, AI-2 QS modul 17 and HSF1 inh 2.
Cc1cc(C)cc(NC(=O)C2CCCN(c3nc(C)cc(C)n3)C2)c1 (stereo not drawn) was read as PHOSPHO1 block -1, HCV core dimer -5, ALR inh -3, HSF1 activator 5, AI-2 QS modul 0 and HSF1 inh 2.
CC1CCCC(NC(=O)COC(=O)Cc2cn3ccsc3n2)C1C (stereo not drawn) was read as PHOSPHO1 block 96*.
For CCOC(=O)Nc1ccc2c(c1)N(C(=O)CN1CCN(C)CC1)c1ccccc1CC2 the results were PHOSPHO1 block -2, HCV core dimer -6, ALR inh -12, HSF1 activator 11, AI-2 QS modul 12 and HSF1 inh -3.
